# Experimental data as given in ChEMBL document CHEMBL4382210, “Identification of novel benzothiopyranone compounds against Mycobacterium tuberculosis through scaffold morphing from benzothiazinones” (Eur J Med Chem, 2018).
# Key:
# [1] = Half life in CD-1 mouse hepatocytes assessed per million cells at 1 uM incubated up to 120 mins by LC-MS/MS analysis; assay type: ADME, cell-based, Hepatocyte
# Procedure, shortened: (§1)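 Pooled male CD-1 mouse or pooled human hepatocytes at 1 million cells/mL final, compound at 1 µM. Incubated at 37 °C in a CO2 incubator with shaking (~100 rpm). Samples taken at 0, 15, 30, 60, 90 and 120 min and quenched with cold ACN/MeOH containing internal standard. Parent compound remaining measured by LC-MS/MS.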
# [2] = AUC (0 to infinity) in BALB/C mouse at 10 mg/kg, iv by LC/TSQ quantum access mass spectrometry; assay type: ADME, organism-based; set-up: dose 10 mg/kg, route intravenous, time infinity; details: in vivo
# Procedure, shortened: (§2)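 Male Balb/c mice (22–23 g), three per route. Single dose of 25 mg/kg p.o. (2.5 mg/mL in 0.5% carboxymethyl cellulose + 0.5% Tween 80) or 10 mg/kg i.v. (2.0 mg/mL in 20% HP-β-CD with 4 mol/L HCl). Blood sampled 5, 15, 30 min, 1, 2, 4, 7, 24 h. Plasma extracted with acetonitrile plus terfenadine internal standard, then LC-MS/MS on a C18 column. F = (AUCpo×dose_iv)/(AUCiv×dose_po).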
# [3] = AUC (0 to 24 hrs) in BALB/C mouse at 10 mg/kg, iv by LC/TSQ quantum access mass spectrometry; assay type: ADME, organism-based; set-up: time < 24 hr, dose 10 mg/kg, route intravenous; details: in vivo; procedure, shortened: as §2
# [4] = Intrinsic clearance in CD-1 mouse hepatocytes assessed per million cells at 1 uM incubated up to 120 mins by LC-MS/MS analysis; assay type: ADME, cell-based, Hepatocyte; details: read-out: CLH; procedure, shortened: as §1
# [5] = MRT (0 to infinity) in BALB/C mouse at 10 mg/kg, iv by LC/TSQ quantum access mass spectrometry; assay type: ADME, organism-based; details: in vivo; procedure, shortened: as §2
# [6] = AUC (0 to 24 hrs) in BALB/C mouse at 25 mg/kg, po by LC/TSQ quantum access mass spectrometry; assay type: ADME, organism-based; set-up: time < 24 hr, dose 25 mg/kg, route oral; details: in vivo; procedure, shortened: as §2
# [7] = Elimination half life in BALB/C mouse at 25 mg/kg, po by LC/TSQ quantum access mass spectrometry; assay type: ADME, organism-based; details: in vivo, read-out: beta t1/2 (converted); procedure, shortened: as §2
# [8] = target: Voltage-gated inwardly rectifying potassium channel KCNH2 (Homo sapiens, UniProt Q12809); test: Inhibition of human ERG expressed in HEK293 cells by whole-cell patch clamp assay; assay type: cell-based
# Procedure, shortened: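 HEK293 cells stably transfected with hERG. Current recorded by whole-cell manual patch clamp at 25 °C, sampled at 10 kHz. Five concentrations tested (30, 10, 3.0, 1.0, 0.3 µM) in duplicate for IC50, with dofetilide as positive control.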
# Cytochrome P450 2D6 = Cytochrome P450 2D6 (Homo sapiens, UniProt P10635); test: Inhibition of CYP2D6 in human liver microsomes after 20 mins by LC-MS/MS analysis; assay type: ADME
# Procedure, shortened: (§3)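 Compound at 0.1–50 µM incubated 20 min with human liver microsomes (0.2 mg/mL) and the CYP isoform, alongside isoform-specific probe substrates. Substrate remaining measured by LC-MS/MS at each concentration to derive IC50.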
# Cytochrome P450 1A2 = target: T1, Cytochrome P450 1A2 (Homo sapiens, UniProt P05177); test: Inhibition of CYP1A2 in human liver microsomes after 20 mins by LC-MS/MS analysis; assay type: ADME; procedure, shortened: as §3
# T1 sequence (P05177 whole entry): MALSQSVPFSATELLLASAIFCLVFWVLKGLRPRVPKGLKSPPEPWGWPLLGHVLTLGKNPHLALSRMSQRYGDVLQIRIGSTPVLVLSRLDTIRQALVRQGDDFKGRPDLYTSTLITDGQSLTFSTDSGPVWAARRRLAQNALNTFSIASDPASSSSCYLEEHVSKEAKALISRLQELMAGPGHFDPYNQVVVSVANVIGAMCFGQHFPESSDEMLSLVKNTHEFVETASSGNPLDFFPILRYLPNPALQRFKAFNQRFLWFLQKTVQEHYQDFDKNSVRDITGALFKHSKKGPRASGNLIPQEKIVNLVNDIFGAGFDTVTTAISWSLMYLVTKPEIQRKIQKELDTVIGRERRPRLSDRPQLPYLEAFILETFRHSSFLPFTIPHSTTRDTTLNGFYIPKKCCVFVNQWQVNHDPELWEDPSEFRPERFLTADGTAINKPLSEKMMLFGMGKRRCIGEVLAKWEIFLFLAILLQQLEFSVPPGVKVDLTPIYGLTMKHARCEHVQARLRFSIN
# [9] = tested on: Mycobacterium tuberculosis; test: Antimicrobial activity against Mycobacterium tuberculosis H37Rv after 7 days by MABA; assay type: functional; details: 168 h
# Procedure, shortened: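 Strain H37Rv or clinical isolates grown to late log phase in 7H9-ADC-TG, washed, resuspended in PBS, filtered (8 µm) and frozen. On day 7 Tween 80 and alamar blue added, read 16–24 h later (ex 530/em 590). MIC = lowest concentration giving ≥90% fluorescence reduction versus bacterium-only controls.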
# [10] = Elimination half life in BALB/C mouse at 10 mg/kg, iv by LC/TSQ quantum access mass spectrometry; assay type: ADME, organism-based; details: in vivo, read-out: beta t1/2 (converted); procedure, shortened: as §2
# [11] = Selectivity index, ratio of IC50 for human HepG2 cells to MIC=>90 for Mycobacterium tuberculosis H37Rv; assay type: toxicity; details: read-out: Selectivity Index
# [12] = AUC (0 to infinity) in BALB/C mouse at 25 mg/kg, po by LC/TSQ quantum access mass spectrometry; assay type: ADME, organism-based; set-up: dose 25 mg/kg, time infinity, route oral; details: in vivo; procedure, shortened: as §2
# [13] = Metabolic stability in CD-1 mouse liver microsomes assessed as parent compound remaining at 1 uM measured after 30 mins in presence of NADPH by LC-MS/MS analysis; assay type: ADME, Microsome; details: read-out: Stability
# Procedure, shortened: (§4)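 Male CD-1 mouse or pooled human liver microsomes (1 mg/mL protein), compound at 1 µM, 37 °C. Reaction started with 1 mM NADPH and quenched with cold ACN/MeOH containing internal standard. Parent remaining measured by LC-MS/MS; the 30-min value is normalised to time zero.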
# Cytochrome P450 2C9 = Cytochrome P450 2C9 (Homo sapiens, UniProt P11712); test: Inhibition of CYP2C9 in human liver microsomes after 20 mins by LC-MS/MS analysis; assay type: ADME; procedure, shortened: as §3
# [14] = Oral bioavailability in BALB/C mouse at 25 mg/kg by LC/TSQ quantum access mass spectrometry; assay type: ADME, organism-based; details: in vivo; procedure, shortened: as §2
# [15] = Intrinsic clearance in human hepatocytes assessed per million cells at 1 uM incubated up to 120 mins by LC-MS/MS analysis; assay type: ADME, cell-based, Hepatocyte; details: read-out: CLH; procedure, shortened: as §1
# Cytochrome P450 3A4 = Cytochrome P450 3A4 (Homo sapiens, UniProt P08684); test: Inhibition of CYP3A4 in human liver microsomes after 20 mins by LC-MS/MS analysis; assay type: ADME; procedure, shortened: as §3
# [16] = Clearance in BALB/C mouse at 10 mg/kg, iv by LC/TSQ quantum access mass spectrometry; assay type: ADME, organism-based; details: in vivo; procedure, shortened: as §2
# [17] = Half life in human hepatocytes assessed per million cells at 1 uM incubated up to 120 mins by LC-MS/MS analysis; assay type: ADME, cell-based, Hepatocyte; procedure, shortened: as §1
# [18] = Metabolic stability in human liver microsomes assessed as parent compound remaining at 1 uM measured after 30 mins in presence of NADPH by LC-MS/MS analysis; assay type: ADME, Microsome; details: read-out: Stability; procedure, shortened: as §4
# Cytochrome P450 2C19 = Cytochrome P450 2C19 (Homo sapiens, UniProt P33261); test: Inhibition of CYP2C19 in human liver microsomes after 20 mins by LC-MS/MS analysis; assay type: ADME; procedure, shortened: as §3
# Cytochrome P450 2C19, sequence (P33261 whole entry): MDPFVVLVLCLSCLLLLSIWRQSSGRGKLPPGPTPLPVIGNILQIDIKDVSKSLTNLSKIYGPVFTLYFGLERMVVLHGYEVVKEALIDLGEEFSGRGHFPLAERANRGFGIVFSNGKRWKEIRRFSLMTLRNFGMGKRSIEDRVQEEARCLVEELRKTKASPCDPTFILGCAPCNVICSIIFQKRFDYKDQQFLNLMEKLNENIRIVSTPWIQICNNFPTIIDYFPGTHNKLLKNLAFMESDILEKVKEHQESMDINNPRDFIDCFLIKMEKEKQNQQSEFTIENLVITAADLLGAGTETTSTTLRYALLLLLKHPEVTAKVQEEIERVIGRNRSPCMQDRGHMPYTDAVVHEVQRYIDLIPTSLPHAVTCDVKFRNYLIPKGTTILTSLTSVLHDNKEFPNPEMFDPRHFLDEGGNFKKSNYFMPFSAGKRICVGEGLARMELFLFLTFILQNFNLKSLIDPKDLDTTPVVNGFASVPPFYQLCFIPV
# Cytochrome P450 2C9, sequence (P11712 whole entry): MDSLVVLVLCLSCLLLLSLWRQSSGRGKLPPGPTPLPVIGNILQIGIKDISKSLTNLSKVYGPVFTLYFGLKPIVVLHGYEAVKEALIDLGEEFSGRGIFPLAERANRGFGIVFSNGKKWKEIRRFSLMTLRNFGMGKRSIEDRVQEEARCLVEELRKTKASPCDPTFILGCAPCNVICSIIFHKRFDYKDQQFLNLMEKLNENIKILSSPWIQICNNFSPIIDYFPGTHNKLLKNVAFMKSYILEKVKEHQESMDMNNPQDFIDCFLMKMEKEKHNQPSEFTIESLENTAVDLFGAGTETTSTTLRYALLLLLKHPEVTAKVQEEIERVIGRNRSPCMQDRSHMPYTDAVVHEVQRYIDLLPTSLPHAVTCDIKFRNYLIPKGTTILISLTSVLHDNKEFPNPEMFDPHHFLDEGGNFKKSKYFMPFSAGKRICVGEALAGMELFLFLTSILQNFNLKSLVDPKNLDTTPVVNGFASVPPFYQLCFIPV
# Cytochrome P450 3A4, sequence (P08684 whole entry): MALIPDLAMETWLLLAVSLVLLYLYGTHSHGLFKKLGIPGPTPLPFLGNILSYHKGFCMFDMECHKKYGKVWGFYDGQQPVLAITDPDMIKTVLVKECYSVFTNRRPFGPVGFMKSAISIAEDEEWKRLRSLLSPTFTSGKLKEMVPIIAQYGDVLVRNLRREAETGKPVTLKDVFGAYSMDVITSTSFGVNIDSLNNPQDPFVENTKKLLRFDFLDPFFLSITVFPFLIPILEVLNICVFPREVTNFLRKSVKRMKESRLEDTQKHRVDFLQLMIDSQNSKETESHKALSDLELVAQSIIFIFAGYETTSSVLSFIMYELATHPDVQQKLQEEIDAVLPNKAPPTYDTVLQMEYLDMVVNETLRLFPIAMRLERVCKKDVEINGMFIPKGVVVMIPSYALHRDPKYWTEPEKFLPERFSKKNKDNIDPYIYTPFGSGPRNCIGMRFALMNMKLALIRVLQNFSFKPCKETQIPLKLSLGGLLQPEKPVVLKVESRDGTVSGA
# Cytochrome P450 2D6, sequence (P10635 whole entry, canonical isoform): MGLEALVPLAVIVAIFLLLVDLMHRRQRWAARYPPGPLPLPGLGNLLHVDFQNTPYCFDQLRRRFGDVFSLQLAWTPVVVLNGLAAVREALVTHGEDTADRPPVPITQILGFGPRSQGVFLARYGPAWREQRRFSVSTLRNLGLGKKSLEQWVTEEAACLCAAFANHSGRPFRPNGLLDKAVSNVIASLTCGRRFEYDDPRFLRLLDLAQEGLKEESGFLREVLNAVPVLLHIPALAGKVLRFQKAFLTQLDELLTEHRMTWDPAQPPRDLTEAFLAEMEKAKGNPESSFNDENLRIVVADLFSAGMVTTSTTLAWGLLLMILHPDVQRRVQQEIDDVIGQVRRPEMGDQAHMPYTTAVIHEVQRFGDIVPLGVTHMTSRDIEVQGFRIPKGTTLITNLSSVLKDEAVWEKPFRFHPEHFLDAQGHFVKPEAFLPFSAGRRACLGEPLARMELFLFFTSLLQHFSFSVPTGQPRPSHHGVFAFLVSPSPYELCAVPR
# Voltage-gated inwardly rectifying potassium channel KCNH2, sequence (Q12809 whole entry): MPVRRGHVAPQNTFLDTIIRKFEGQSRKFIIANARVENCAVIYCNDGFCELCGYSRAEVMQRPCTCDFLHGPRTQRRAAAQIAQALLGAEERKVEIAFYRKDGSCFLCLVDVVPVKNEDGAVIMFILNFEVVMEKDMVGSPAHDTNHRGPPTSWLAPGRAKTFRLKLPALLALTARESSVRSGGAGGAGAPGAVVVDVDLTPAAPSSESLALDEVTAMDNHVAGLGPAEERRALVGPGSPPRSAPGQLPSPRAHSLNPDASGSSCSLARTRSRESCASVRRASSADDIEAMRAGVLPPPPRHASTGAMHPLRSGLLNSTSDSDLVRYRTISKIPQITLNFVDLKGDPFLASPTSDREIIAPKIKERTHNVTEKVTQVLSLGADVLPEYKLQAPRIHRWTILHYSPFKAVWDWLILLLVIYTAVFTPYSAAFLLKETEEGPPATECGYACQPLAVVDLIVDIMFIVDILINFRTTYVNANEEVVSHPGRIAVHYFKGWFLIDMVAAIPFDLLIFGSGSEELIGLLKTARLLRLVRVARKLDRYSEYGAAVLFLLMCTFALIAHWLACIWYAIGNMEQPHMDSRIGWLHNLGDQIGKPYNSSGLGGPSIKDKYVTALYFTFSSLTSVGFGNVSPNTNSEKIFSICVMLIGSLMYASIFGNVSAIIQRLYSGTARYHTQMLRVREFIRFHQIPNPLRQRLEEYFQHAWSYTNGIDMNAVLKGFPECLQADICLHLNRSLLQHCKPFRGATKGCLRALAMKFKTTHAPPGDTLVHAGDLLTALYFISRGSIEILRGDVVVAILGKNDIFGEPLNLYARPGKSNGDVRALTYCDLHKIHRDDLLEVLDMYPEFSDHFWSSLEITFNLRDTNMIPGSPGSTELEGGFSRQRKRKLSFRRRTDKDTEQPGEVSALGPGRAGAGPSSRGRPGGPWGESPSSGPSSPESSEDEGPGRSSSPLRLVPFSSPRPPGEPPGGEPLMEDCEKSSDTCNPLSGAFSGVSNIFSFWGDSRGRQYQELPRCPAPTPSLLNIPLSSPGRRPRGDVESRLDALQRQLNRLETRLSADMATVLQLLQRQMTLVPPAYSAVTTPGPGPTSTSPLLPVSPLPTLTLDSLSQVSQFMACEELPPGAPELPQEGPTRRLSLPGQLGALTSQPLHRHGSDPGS
smiles,measurement,setting,value
O=c1cc(N2CCN(CC3CCCCC3)CC2)sc2c([N+](=O)[O-])cc(C(F)(F)F)cc12,half-life at 1 µM,[1],462 min
same,AUC(0-inf),[2],5180 ng·h/mL
same,AUC(0-t) at 24 h,[3],4950 ng·h/mL
same,hepatocyte CLint at 1 µM,[4],1.5 µL/min/1e6 cells
same,MRT inf,[5],4.91 h
same,AUC(0-t) at 24 h,[6],1580 ng·h/mL
same,half-life,[7],435 min
same,IC50,[8],> 30 µM
same,IC50,Cytochrome P450 2D6,> 50 µM
same,IC50,Cytochrome P450 1A2,> 50 µM
same,MIC90,[9],< 0.016 µg/mL
same,half-life,[10],392 min
same,selectivity ratio,[11],> 4000
same,AUC(0-inf),[12],1700 ng·h/mL
same,"remaining at 0.5 h, 1 µM",[13],61.5%
same,IC50,Cytochrome P450 2C9,> 50 µM
same,bioavailability,[14],13.1%
same,hepatocyte CLint at 1 µM,[15],3.1 µL/min/1e6 cells
same,IC50,Cytochrome P450 3A4,> 50 µM
same,clearance,[16],32.3 mL/min/kg
same,half-life at 1 µM,[17],224 min
same,"remaining at 0.5 h, 1 µM",[18],66.7%
same,IC50,Cytochrome P450 2C19,> 50 µM
